Ends that are not written are not given here.
How the values were obtained:
[1] = DIO-NASH biopsy-confirmed mouse model; assay type: in vivo
In short: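 Male C57BL/6JRj mice fed AMLN diet (40% fat with trans-fat, 20% fructose, 2% cholesterol) for 33 weeks, then liver-biopsied. Only mice with steatosis score ≥2 and fibrosis stage ≥F1 were stratified into groups (n=12-13). Groups received vehicle or test compound at 10 or 30 mg/kg for a further 12 weeks.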

[2] = CDHFD-induced NASH and fibrosis mice; assay type: in vivo, mouse
[3] = tested on: isolated diabetic mouse hearts; assay: Langendorff-perfused db/db hearts, stable isotope analysis; details: 10 μM Cariporide
SD rat islets = assay: Perifusion of rat islets, GSIS; assay type: cell-based; details: for potentiation of GSIS at low concentrations: 10-100 pM
[4] = 6-day s.c. GIP infusion crossover study, T1D; assay type: in vivo, human
[5] = tested on: obese T2DM and lean subjects; assay: GIP infusion, tissue blood flow; assay type: in vivo, human
[6] = tested on: mouse hypothalamic (mHypoA) and human (SH-SY5Y) neuronal cells; assay: Resistin overexposure of neuronal cells; assay type: cell-based; details: for resistin-dependent neuronal inflammation and IR: pharmacological inhibition
[7] = tested on: patients with type 2 diabetes; assay: Network meta-analysis of antidiabetic medications on blood pressure; set-up: species or system human; details: network meta-analysis
[8] = 12 week L-carnitine treatment in type 2 diabetes patients; assay type: in vivo, human; details: after 12 weeks
In short: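 32 patients with type 2 diabetes treated with L-carnitine for 12 weeks, with plasma free carnitine checked for compliance. Two-step hyperinsulinemic-euglycemic clamp (10 then 40 mU/m2/min) with D-[6,6-2H2]-glucose tracer gave hepatic (EGP suppression) and peripheral sensitivity. Vastus lateralis acetylcarnitine by T1-edited long-TE (350 ms) 1H-MRS at rest and after 30 min cycling at 70% Wmax. IHL by 1H-MRS. All measured before and after.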

[9] = 48-week tofogliflozin vs glimepiride trial in T2D with NAFLD; assay type: in vivo, human; details: after 48 weeks; for AST: baseline 55.4 ± 41.8 / 49.7 ± 46.8; for ALT: baseline 72.2 ± 60.5 / 76.4 ± 77.8; for body weight: baseline 78.7 ± 17.7 / 81.3 ± 19.2; for HbA1c: baseline tofogliflozin 8.0 ± 0.5, glimepiride 8.4 ± 0.9
[10] = Nasal vs injectable glucagon, insulin-induced hypoglycaemia; assay type: in vivo, human
[11] = Insulin icodec vs IGlar U100 26-week phase 2 trial; assay type: in vivo, human
In short: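 Randomized, double-blind, double-dummy, treat-to-target phase 2 trial lasting 26 weeks. Participants were insulin-naïve adults with T2D and HbA1c 7.0-9.5% on metformin ± DPP4i, randomized 1:1 (n=247). Starting doses were 70 U once weekly or 10 U once daily, titrated weekly to a pre-breakfast SMBG target of 3.9-6.0 mmol/L. The primary endpoint was HbA1c change from baseline to week 26; FPG and mean weekly dose over the last two weeks were secondary.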

[12] = EXSCEL post-hoc analysis, eGFR slope and UACR; assay type: in vivo, human
[13] = resistin overexposure, neuronal cells

## O=S(=O)(Nc1cc(Cl)c(Oc2cnc3ccccc3c2)c(Cl)c1)c1ccc(Cl)cc1Cl [CHS-131]
[1]; high dose
  lower plasma aspartate transaminase: 29%
  lower total cholesterol: 20%
[1]; high dose 30 mg/kg
  increase of plasma adiponectin: 137%
[1]; high dose 30 mg/kg, 12 weeks
  lower plasma alanine transaminase: 37%
[1]; low dose 10 mg/kg
  increase of plasma adiponectin: 114%
[1]; trend
  Galectin-3: -18%
  hydroxyproline: -28%

## O=C(O)c1ccnc(N2CC(O)(c3ccc(OCc4c(-c5c(Cl)cccc5Cl)noc4C4CC4)cc3Cl)C2)c1 [CIL, Cilofexor]
[2]; CDHFD 14 weeks, treatment last 6 weeks
  hepatic TG vs vehicle: 2.6%
[2]; mouse, in vivo
  collagen-1α1 gene expression vs vehicle: -37.5%
  hepatic F4/80 gene expression vs vehicle: -1.6%
  hepatic IL-1β gene expression vs vehicle: -37.5%
  hepatic TBARS vs vehicle: 11.0%
  hepatic hydroxyproline vs vehicle: -13.7%

## CC(C)c1ccc(C(=O)NC(=N)N)cc1S(C)(=O)=O [Cariporide]
[3]
  Empa effects on lactate labeling and G6P: mitigated

## CC[C@H](C)[C@H](NC(=O)[C@H](CO)NC(=O)[C@H](Cc1ccc(O)cc1)NC(=O)[C@H](CC(=O)O)NC(=O)[C@H](CO)NC(=O)[C@@H](NC(=O)[C@H](Cc1ccccc1)NC(=O)[C@@H](NC(=O)CNC(=O)[C@H](CCC(=O)O)NC(=O)[C@H](C)NC(=O)[C@@H](N)Cc1ccc(O)cc1)[C@@H](C)O)[C@@H](C)CC)C(=O)N[C@@H](C)C(=O)N[C@@H](CCSC)C(=O)N[C@@H](CC(=O)O)C(=O)N[C@@H](CCCCN)C(=O)N[C@H](C(=O)N[C@@H](Cc1c[nH]cn1)C(=O)N[C@@H](CCC(N)=O)C(=O)N[C@@H](CCC(N)=O)C(=O)N[C@@H](CC(=O)O)C(=O)N[C@@H](Cc1ccccc1)C(=O)N[C@H](C(=O)N[C@@H](CC(N)=O)C(=O)N[C@@H](Cc1c[nH]c2ccccc12)C(=O)N[C@@H](CC(C)C)C(=O)N[C@@H](CC(C)C)C(=O)N[C@@H](C)C(=O)N[C@@H](CCC(N)=O)C(=O)N[C@@H](CCCCN)C(=O)NCC(=O)N[C@@H](CCCCN)C(=O)N[C@@H](CCCCN)C(=O)N[C@@H](CC(N)=O)C(=O)N[C@@H](CC(=O)O)C(=O)N[C@@H](Cc1c[nH]c2ccccc12)C(=O)N[C@@H](CCCCN)C(=O)N[C@@H](Cc1c[nH]cn1)C(=O)N[C@@H](CC(N)=O)C(=O)N[C@H](C(=O)N[C@H](C(=O)N[C@@H](CCC(N)=O)C(=O)O)[C@@H](C)O)[C@@H](C)CC)C(C)C)[C@@H](C)CC [GIP]
SD rat islets
  potentiation of GSIS at low concentrations: potentiated GSIS
[4]; 6 pmol/kg/min s.c., 6 days, mean ± SEM
  increase of daytime time in range (3.9-[…]) vs placebo: 160 ± 74 min/day
[4]; in vivo
  decrease of 24-hour diastolic blood pressure: 3.1 ± 1.3 mmHg
  decrease of 24-hour systolic blood pressure: 5.8 ± 2.6 mmHg
[5]; GIP infusion, operated subjects
  SAT blood flow increase from baseline: 143%
[5]; GIP-infusion, control
  VAT blood flow increase from baseline: 234%
[5]; GIP-infusion, controls
  SAT blood flow increase from baseline: 385%
[5]; GIP-infusion, obese
  SAT blood flow increase from baseline: 119%
  VAT blood flow increase from baseline: 105%

## CCOC(=O)C1=CCCC[C@H]1S(=O)(=O)Nc1ccc(F)cc1Cl [TAK-242]
[6]
  resistin-dependent neuronal inflammation and IR: prevents

## Cc1ccc([C@@H]2O[C@H](CO)[C@@H](O)[C@H](O)[C@H]2O)cc1Cc1ccc(-c2ccc(F)cc2)s1 [canagliflozin]
[7]
  diastolic blood pressure, mean difference versus placebo: -1.42 mmHg

## C[N+](C)(C)C[C@H](O)CC(=O)[O-] [carnitine, L-carnitine]
[8]; before 1.18±0.13
  resting skeletal muscle acetylcarnitine: 1.54±0.17 mmol/kgww
[8]; before 3.70±0.22
  post-exercise skeletal muscle acetylcarnitine: 4.53±0.30 mmol/kgww
[8]; before 8.1±0.3
  plasma glucose: 7.7 ± 0.3 mmol/L
[8]; before 10.53±1.85
  ΔRd (peripheral insulin sensitivity): 13.83 ± 2.02 µmol/kg/min
[8]; before 14.7±2.6
  intrahepatic lipid content (IHL): 12.8±2.2%
[8]; before 31.9 ±2.9
  EGP suppression (hepatic insulin sensitivity): 39.9±3.2%

## CCOc1ccc(Cc2cc([C@@H]3O[C@H](CO)[C@@H](O)[C@H](O)[C@H]3O)ccc2Cl)cc1 [dapagliflozin]
[7]
  diastolic blood pressure, mean difference versus placebo: -1.48 mmHg
CON-D and T2DM-D, non-significant
  increase in hepatic lipid content (HCL): 20%
T2DM-D, T2DM-P -6±0.02
  decrease in hepatic glycogen: -10±0.02%
Both groups
  glycogenolysis: no impact
Single dose 10mg
  EGP higher following administration: 25%

## CCC1=C(C)CN(C(=O)NCCc2ccc(S(=O)(=O)NC(=O)N[C@H]3CC[C@H](C)CC3)cc2)C1=O [glimepiride]
[9]
  AST: 52.3 ± 37.6 IU/L
  ALT: 78.9 ± 68.7 IU/L
  body weight: 81.9 ± 21.1 kg
  HbA1c: 7.5 ± 0.6%

## CCCCCCC(=O)CCCCCC/C=C/C[C@@H](O)[C@H](O)[C@@](N)(CO)C(=O)O [myriocin]
[6]
  resistin-dependent neuronal inflammation and IR: prevents

## CCc1ccc(Cc2ccc3c(c2)[C@]2(OC3)O[C@H](CO)[C@@H](O)[C@H](O)[C@H]2O)cc1 [tofogliflozin]
[9]; baseline 1.6 ± 1.1
  stage score: 1.1 ± 1.3
[9]; baseline 1.7 ± 0.9
  grade score: 0.9 ± 0.8
[9]
  AST: 27.2 ± 22.4 IU/L
  ALT: 33.1 ± 31.5 IU/L
  body weight: 73.3 ± 18.3 kg
  HbA1c: 6.9 ± 1.2%
[9]; tofogliflozin baseline 2.0 ± 0.7
  steatosis score: 1.2 ± 0.4

## GIP(3-30)
SD rat islets; receptor antagonists
  insulin secretion in response to glucose alone: not reduced

## glucagon [injectable glucagon]
[10]; in vivo
  geometric least square mean maximal blood glucose (BGMAX): 11.4 mmol/L
  headache: 5.8%
  mean time to treatment success: 10.4 min
  nausea: 28.8%
  vomiting: 11.5%
[10]; within 15 minutes, T1D or T2D
  patients achieving treatment success: 97.0%

## glucagon-like peptide-1 (HAEGTFTSDVSSYLEGQAAKEFIAWLVKGR; ends and bridges not checked; UniProt P01275 98-127, looked up) [GLP-1]
SD rat islets
  potentiation of GSIS at low concentrations: no such effect

## insulin glargine U100 [IGlar U100]
[11]; baseline 8.1 icodec, 8.0 IGlar U100
  estimated mean HbA1c at week 26: 6.9%
[11]; in vivo
  estimated mean FPG at week 26: 7.05 mmol/L
  estimated mean weekly insulin dose, last two weeks: 284 U/week
[11]; on-treatment period
  level 2 and 3 hypoglycaemia: 46 events per 100 patient years of exposure
[11]; week 26
  estimated mean change in HbA1c from baseline: -1.15 %-points

## once-weekly exenatide [EQW]
[12]; baseline UACR>30 mg/g
  reduction of UACR vs placebo: 28.2%
[12]; baseline UACR>100 mg
  reduction of UACR vs placebo: 22.5%
[12]; baseline UACR>100mg/g, 95% CI 0.24-1.34
  eGFR slope vs placebo: +0.79 mL/min/1.73m2/year
[12]; baseline UACR>200 mg
  reduction of UACR vs placebo: 34.5%
[12]; baseline UACR>200mg/g, 95% CI 0.57-2.06
  eGFR slope vs placebo: +1.32 mL/min/1.73m2/year

B1: resistin: "circulating factors originated from adipose tissue and immune cells"; "a key mediator linking obesity to IR" (protein, UniProt Q9HD89 19-108, looked up)
Resistin: KTLCSMEEAINERIQEVAGSLIFRAISSIGLECQSVTSRGDLATCPRGFAVTGCTCGSACGSWDVRAETTCHCQCAGMDWTGARCCRVQP
[6]; [13]
  increased expression of IL6: 89.93%
  inhibition of insulin-dependent phosphorylation of Akt: 40.6%
